# Legend:
# Type in all cases: functional, cell-based
# [1] = tested on: MG-63; experiment: Cytotoxicity against human MG63 cells assessed as decrease in cell viability after 48 hrs by MTT assay; conditions: MG-63, 48 h
# Method in brief: (§1)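 Cells grown in DMEM Glutamax with 10% FBS, 2.5 μg/mL fungizone, 100 IU/mL penicillin and 100 μg/mL streptomycin. Seeded at 3.3 × 10^4 cells/mL and left 24 h (37 °C, 5% CO2) to adhere. Pure compounds added as dilutions from 50 to 0.003 μg/mL for 48 h. MTT 0.5 mg/mL for 3 h, formazan dissolved in DMSO, absorbance read at 550 nm. Triplicates averaged; IC50 taken from dose–response curves.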
# [2] = tested on: RKO; experiment: Cytotoxicity against human RKO cells assessed as decrease in cell viability after 48 hrs by MTT assay; method in brief: as §1
# [3] = tested on: T47D; experiment: Cytotoxicity against human T47D cells assessed as decrease in cell viability after 48 hrs by MTT assay; method in brief: as §1
SMILES,IC50 [1] [µM],IC50 [2] [µM],IC50 [3] [µM]
CCCCCCC(Cl)CCCCCc1c(O)cc(CCCCCCC(Cl)CCCC)cc1O[C@@H]1OC[C@@H](O)[C@H](O)[C@H]1O (some centres undefined),39,40,22
CCCCCCCCCC(Cl)CCCCCc1cc(O)c(CCCCCC(Cl)CCCCCC)c(O[C@@H]2OC[C@@H](O)[C@H](O)[C@H]2O)c1 (some centres undefined),> 10,> 10,> 10
CCCCCCC(Cl)CCCCCc1cc(O)c(CCCCCC(Cl)CCCCCC)c(O[C@@H]2OC[C@@H](O)[C@H](O)[C@H]2O)c1 (some centres undefined),> 10,> 10,> 10
CCCCCCCC(Cl)(Cl)CCCCCc1cc(O)c(CCCCCC(Cl)CCCCCC)c(O[C@@H]2OC[C@@H](O)[C@H](O)[C@H]2O)c1 (some centres undefined),> 10,> 10,59.8
CCCCCCCC(Cl)CCCCCc1cc(O)c(CCCCCC(Cl)CCCCCC)c(O[C@@H]2OC[C@@H](O)[C@H](O)[C@H]2O)c1 (some centres undefined),22,40,23
CCCCCCCCC(Cl)CCCCCc1cc(O)c(CCCCCC(Cl)CCCCCC)c(O[C@@H]2OC[C@@H](O)[C@H](O)[C@H]2O)c1 (some centres undefined),> 10,> 10,> 10
CCCCCCCCCCCCCc1cc(O)c(CCCCCC(Cl)CCCCCC)c(O[C@@H]2OC[C@@H](O)[C@H](O)[C@H]2O)c1 (some centres undefined),> 10,> 10,> 10
CCCCCCCCCCCc1cc(O)c(CCCCCC(Cl)CCCCCC)c(O[C@@H]2OC[C@@H](O)[C@H](O)[C@H]2O)c1 (some centres undefined),> 10,> 10,> 10

# — ChEMBL document CHEMBL4000159, “Bartolosides E-K from a Marine Coccoid Cyanobacterium” (J Nat Prod, 2016)
